Assay outcomes: PubChem, several laboratories
Only some compounds are listed: those with a hit (about 5.4% of all), similar ones and a draw of the others.
SKKanGAS inh: S. pyogenes SKKanGAS growth inhibitors in kanamycin, primary screen, streptokinase expression inhibitor project, SKKanGAS strain, BacTiter-Glo luminescence; 6 h; inhibition, % at 7.5 µM; 1.3% of 300,000 active; AID 1662, 2009;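 active means mean replicate score, as percent of positive control median, at least 50; inconclusive means mean below 50 but one replicate at or above 50; inactive means mean and every replicate below 50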;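 further: strain carries kanamycin resistance gene driven by streptokinase promoter and grows in 40 µg/ml kanamycin; loss of luminescence reflects streptokinase promoter inhibition or plain growth inhibition; 0% = median of DMSO wells and 100% = positive control at its reference dose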
CSC inhib: cancer stem cell viability inhibitors, primary screen, luminescence; cancer stem cell-like cells viability; inhibition, % at 7.5 µM; 1.1% of 300,000 active; AID 2717, 2010; in the data active means inhibition above about 75%; inconclusive means no clear call, values can overlap the other calls; tested in HMLE shEcad cells
aSyn UTR inh: MLPCN primary screen, SNCA 5' untranslated region; alpha-synuclein 5'UTR reporter, inhibitor activity; inhibition, % (tested at 7.5 µM); 0.82% of 300,000 active; in the data active means inhibition above about 60%; inconclusive means no clear call, values can overlap the other calls;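 further: H4 neuroglioblastoma cells stably carrying SNCA 5'UTR luciferase fusion; 0% = DMSO wells and 100% = positive control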
T cruzi inh: inhibitors of intracellular T. cruzi growth, primary screen, luminescence, NIH3T3 host cells; T. cruzi beta-gal in NIH3T3, 90 h; 1.4% of 300,000 active; inhibition, % (no concentration beside the values);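 active means mean inhibition across valid replicates above about 55%, limit read from the data; inconclusive means mean below that limit but half or more replicates reach it; inactive means mean below it, under half of replicates reach it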;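 further: signal also drops with host cell toxicity which is not excluded here; 0% = plate median of DMSO wells and 100% = zero luminescence signal; higher percent means less beta-gal luminescence so fewer parasites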
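Test system: β-gal T. cruzi (Tulahuen C4) inside NIH/3T3 cells / Quantity: 5,000 cells/well / Measured by: luminescence from GalScreen with 0.05% NP40, read after 60 min / Medium: DMEM plus 2% FBS / Measure: parasite load inhibition, % / Reagent: Tulahuen C4 trypomastigotes, 5000/well / Schedule: co-culture of at least 90 h after 3 h attachment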
Mdm2 MdmX PPI: inhibitors of human Mdm2-MdmX association, primary screen, cell-based, luminescence, split luciferase, SaOS-2, uHTS | Protein Mdm4 (Homo sapiens) + E3 ubiquitin-protein ligase Mdm2 (Homo sapiens), … | SaOS-2 split-luciferase Mdm2/MdmX complementation | inhibition, % at 8 µM | 3% of 330,000 active;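 active means inhibition of at least 50% at 8 µM in the primary screen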
Target sequence (O15151 whole entry, looked up): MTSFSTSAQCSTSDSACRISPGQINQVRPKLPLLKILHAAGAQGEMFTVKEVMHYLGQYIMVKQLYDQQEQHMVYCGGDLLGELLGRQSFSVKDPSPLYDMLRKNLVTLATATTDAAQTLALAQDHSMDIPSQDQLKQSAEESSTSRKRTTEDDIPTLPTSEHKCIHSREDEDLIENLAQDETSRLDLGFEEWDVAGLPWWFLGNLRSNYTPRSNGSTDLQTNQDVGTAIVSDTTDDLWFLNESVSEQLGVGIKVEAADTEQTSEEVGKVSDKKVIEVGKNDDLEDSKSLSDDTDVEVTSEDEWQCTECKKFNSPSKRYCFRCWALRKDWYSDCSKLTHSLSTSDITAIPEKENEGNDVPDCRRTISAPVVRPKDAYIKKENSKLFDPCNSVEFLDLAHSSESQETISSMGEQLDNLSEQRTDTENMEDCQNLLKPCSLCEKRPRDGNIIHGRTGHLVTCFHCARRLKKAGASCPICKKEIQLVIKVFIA
Target sequence (Q00987 whole entry, looked up): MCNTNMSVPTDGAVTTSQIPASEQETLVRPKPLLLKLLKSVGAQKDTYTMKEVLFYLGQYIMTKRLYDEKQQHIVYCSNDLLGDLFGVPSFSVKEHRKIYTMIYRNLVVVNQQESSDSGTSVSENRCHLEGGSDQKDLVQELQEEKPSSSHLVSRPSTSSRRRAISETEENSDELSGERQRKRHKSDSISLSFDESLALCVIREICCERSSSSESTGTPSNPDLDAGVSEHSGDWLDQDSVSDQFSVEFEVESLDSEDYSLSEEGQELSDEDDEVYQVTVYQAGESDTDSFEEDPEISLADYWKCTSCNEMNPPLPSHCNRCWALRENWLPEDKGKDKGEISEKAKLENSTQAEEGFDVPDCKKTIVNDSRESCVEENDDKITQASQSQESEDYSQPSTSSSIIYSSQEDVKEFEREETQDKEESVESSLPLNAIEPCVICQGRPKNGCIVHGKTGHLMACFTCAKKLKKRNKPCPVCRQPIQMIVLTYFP
Mdm2-MdmX conf: Mdm2-MdmX complex disruptors, retested hits, confirmation, luminescence, single concentration; shares compounds with Mdm2 MdmX PPI; Mdm2-MdmX binding, luminescent assay; inhibition, % at 8 µM; 55% of 10,000 active; AID 489028, 2010; in the data active means inhibition above about 40%
Full FLuc ctr: full-length luciferase signal inhibition, confirmation, counter-screen for Mdm2/MdmX interaction inhibitor project, cell-based, single concentration, SaOS-2. shares compounds with Mdm2 MdmX PPI. SaOS-2 full-length luciferase counterscreen, luminescence. inhibition, % at 8 µM. 77% of 6,200 active. AID 504607, 2011;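 active means mean inhibition at 8 µM reaching about 37%, which flags the compound as non-specific, limit read from the data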;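 further: p53-null SaOS-2 cells with luciferase driven by a doxycycline-inducible promoter; compound on cells about two nights before reading with doxycycline added after day one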
* marks the source's active call; other numbers are inactive results; i = inactive; ? = inconclusive; nt = no result shown; + = active, no number.

SMILES | SKKanGAS inh | CSC inhib | aSyn UTR inh | T cruzi inh | Mdm2 MdmX PPI | Mdm2-MdmX conf | Full FLuc ctr
O=C(C1=C[C@@H](c2ccc(Br)cc2)C[C@@H](OCCCCO)O1)N1CCN(Cc2ccccc2)CC1 | 1.1 | 34.1 | 42.8 | 8.7 | 55.5* | 49.8* | 65.7*
C=CCOc1ccc(C(=O)c2ccccc2)c(OCC(=O)NC2(C#N)CCCC2)c1 | -2.5 | 3.3 | 12.9 | 21.3 | -22.9 | nt | nt
Cc1ccc(C(=O)OC(C)C(=O)NC(C)CCc2ccccc2)o1 (stereo unspecified) | nt | -15.0 | nt | nt | -26.9 | nt | nt
CCc1ccc(-c2cc(C(=O)N/N=C/c3c[nH]c4ccccc34)[nH]n2)cc1 | ? | ? | -2.8 | -6.7 | 62.3* | 51.0* | 101.3*
CCNc1nc(NCC)nc(NS(=O)(=O)c2ccc(N)cc2)n1 | 2.0 | -2.5 | 10.8 | -5.3 | -1.8 | nt | nt
O=C1NC(=O)/C(=C/c2ccc(-c3cc(C(=O)O)ccc3Cl)o2)S1 | 34.0 | -7.7 | -21.8 | -9.7 | -1.2 | nt | nt
O=C(OCCNc1nc(-c2ccccc2)nc2ccccc12)c1cccnc1 | -16.2 | 5.3 | -4.9 | 47.0 | -0.4 | nt | nt
CCOC(=O)CN1N=C(/C=C/c2ccc(C)cc2)CCC1=O | -16.7 | -13.4 | 33.3 | -17.2 | 17.0 | nt | nt
Cc1c(C(=O)OC2CCCC2)[nH]c2c1C(=O)CC(c1ccco1)C2 (stereo unspecified) | 6.3 | 63.6 | 56.3 | 21.7 | 68.0* | 47.8* | 78.4*
O=C(NCCc1cccc(Cl)c1)c1ccc(OC2CCN(Cc3ccccn3)CC2)cc1 | 2.8 | nt | -8.9 | -0.4 | 42.3 | nt | nt
Cc1nc2ccc(F)cc2cc1C(=O)NCC1CCCO1 (stereo unspecified) | 1.6 | nt | -23.1 | 17.5 | nt | nt | nt
CCC1=Nc2cc(C(=O)NCCN3CCOCC3)ccc2Sc2ccc(C)cc21 | 2.2 | 10.9 | -22.4 | 14.3 | -37.4 | nt | nt
COc1ccc(Cl)cc1NC(=O)c1nnn(CC(=O)Nc2ccc(OC)c(OC)c2)c1N | 17.3 | -6.3 | 10.6 | 4.4 | 69.0* | 39.5 | 31.7
COc1ccc2[nH]c3c(c2c1)CCN1C(=O)C(CC(=O)NC/C=C(\C)CCC=C(C)C)C[C@H](C(=O)N(C(C)C)C(C)C)[C@@]31C (stereo partly specified) | nt | nt | nt | nt | 84.0* | 8.1 | nt
COc1cccc(/C=N/NC(=O)C(=O)Nc2ccccc2OC(F)(F)C(F)F)c1 | -1.8 | 2.1 | -6.4 | 0.5 | 2.3 | nt | nt
CCCn1c(=O)c(C(=O)NCc2cccnc2)c(O)c2ccccc21 | 9.1 | -17.5 | -12.6 | 5.3 | 10.9 | nt | nt
O=C(COc1ccc(Br)cc1)Nc1ccc(N2CCOCC2)cc1N1CCOCC1 | nt | nt | nt | nt | 82.4* | 8.4 | nt
N=c1c(C(=O)NCCc2ccccc2)cc2c(=O)n3ccccc3nc2n1CC1CCCO1 (stereo unspecified) | -2.4 | 2.1 | -31.9 | 12.3 | 11.3 | nt | nt
CC(=O)O[C@H]1[C@H](O)[C@H](Oc2c(O)c(C)c3c4c2[C@@H](C)CC[C@@H]4[C@@H](C)C[C@H]3C=C(C)C)O[C@@H](C)[C@H]1O | nt | nt | nt | nt | 73.8* | -4.8 | nt
Fc1ccc(-[n+]2nc(Nc3ccccc3)sc2-c2c(Cl)cccc2Cl)cc1 | -2.3 | 41.7 | -15.1 | 41.6 | 67.5* | 24.3 | 47.6*
COc1ccc(N2CC(C(=O)N[C@@H](CC(C)C)C(=O)NC3CCCC3)CC2=O)cc1 (stereo partly specified) | -0.1 | 10.7 | -2.6 | -7.9 | 5.4 | nt | nt
O=C(Nc1ccccc1)C1=C[C@@H](C2CCCCC2)C[C@@H](OCc2ccc(CO)cc2)O1 | 9.8 | 46.2 | -1.6 | 24.2 | 96.5* | 75.6* | 24.1
Cc1ccc(Nc2nc(N)c3ccccc3n2)cc1C | 10.0 | 30.3 | 46.3 | 36.9 | -216.3 | nt | nt
O=C(C[C@@H]1C/C=C\C[C@H](Cc2ccc(F)cc2)C(=O)OCCNC1=O)NCCO | nt | -11.0 | nt | nt | 5.4 | nt | nt
N#C/C(C(=O)Oc1ccccc1)=C1/Nc2ccccc2-c2ccccc21 | -4.4 | nt | -3.2 | 3.2 | 20.2 | nt | nt
SMILES | SKKanGAS inh | CSC inhib | aSyn UTR inh | T cruzi inh | Mdm2 MdmX PPI | Mdm2-MdmX conf | Full FLuc ctr
Cc1c([N+](=O)[O-])c([N+](=O)[O-])nn1CC(=O)N1CCCCC1 | 3.3 | -8.4 | -52.2 | 8.6 | 6.5 | nt | nt
CCN1C(=O)[C@H]2[C@@H](c3ccc(-c4ccc(Cl)c(Cl)c4)c(OC)c3)N[C@@](C)(C(=O)OC)[C@H]2C1=O | 22.2 | 22.0 | -4.3 | -12.2 | 57.0* | 45.0* | 70.5*
Oc1ccccc1N=Nc1nc(-c2ccccc2)c(-c2ccccc2)[nH]1 | 113.5* | nt | 107.2* | 63.3* | 86.5* | 86.0* | 49.7*
CNC(=O)c1nnsc1S(=O)(=O)c1ccc(Cl)cc1 | 1.1 | nt | -26.4 | 59.6* | 95.9* | 100.2* | 51.2*
CC1(C)COC(/C=C/c2cccc([N+](=O)[O-])c2)=N1 | 6.6 | -10.7 | -36.5 | -15.8 | 79.4* | 72.2* | 39.1*
c1ccc2oc(-c3[nH]ncc3CN3CCSCC3)cc2c1 | -0.1 | -5.9 | 4.0 | 6.5 | 7.4 | nt | nt
O=C(CC1(CC(=O)N2CCOCC2)CCCC1)Nc1ccc(F)cc1 | nt | 10.8 | nt | nt | 9.1 | nt | nt
CS(=O)(=O)N1CCN(c2c(Cl)cccc2[N+](=O)[O-])CC1 | -4.4 | 6.1 | -38.3 | 5.3 | 12.5 | nt | nt
O=C(Nc1nc(-c2cccc([N+](=O)[O-])c2)cs1)C(c1ccccc1)c1ccccc1 | 34.8 | 32.4 | 21.1 | 53.1 | 43.1 | nt | nt
Cc1ccc(/C(N)=N/OC(=O)c2ccc(C)cc2Cl)cc1 | -1.1 | 0.8 | 14.0 | -6.2 | 74.5* | 77.2* | +
CC(=O)c1sc2nc(-c3cccs3)ccc2c1N | -15.8 | 14.5 | -272.1 | 6.3 | -6.9 | nt | nt
O=C1N(c2ccccc2C(F)(F)F)O[C@@]1(c1ccccc1)C1CCCC1 | nt | 61.4 | nt | nt | 76.6* | 50.9* | 56.2*
C=CCN(c1ccc(C(=O)NCCN2CCOCC2)cc1)S(C)(=O)=O | -18.9 | -4.4 | 10.0 | -18.1 | 12.2 | nt | nt
Nc1c2nc(-c3ccccc3)[nH]c(=O)c2nc(=O)n1-c1ccccc1 | -7.0 | -0.3 | 36.2 | 8.8 | 62.7* | 11.6 | nt
CC(OC(=O)/C=C/c1ccccc1)C(=O)Nc1cccc(C#N)c1 (stereo unspecified) | 4.7 | 4.9 | -11.3 | -6.1 | 55.8* | 58.2* | 95.2*
COc1ccc(C(=O)N/N=C(/C)c2cccc(NC(=O)c3ccccc3F)c2)cc1 | -0.7 | nt | -78.7 | -3.0 | 52.7* | 4.8 | nt
C=CCn1c(SCC(=O)Nc2ccc(F)cc2F)nc2c([nH]c3ccccc32)c1=O | -8.4 | -14.8 | 6.2 | -4.1 | 64.6* | 51.9* | 26.8
Cc1ccc(NC(=S)Nc2cc(-c3ccccc3)[nH]n2)cc1Cl | nt | 3.3 | nt | nt | 26.3 | nt | nt
Oc1ccc(Cl)cc1-c1cc(-c2cccc(Br)c2)n[nH]1 | 53.7* | 90.3* | -37.0 | -13.2 | 61.5* | 32.8 | nt
